Test [1] addresses T1, Adrenergic receptor alpha-2 (Rattus norvegicus, UniProt P22086+P19328+P22909).
T1 sequence (P22086 whole entry): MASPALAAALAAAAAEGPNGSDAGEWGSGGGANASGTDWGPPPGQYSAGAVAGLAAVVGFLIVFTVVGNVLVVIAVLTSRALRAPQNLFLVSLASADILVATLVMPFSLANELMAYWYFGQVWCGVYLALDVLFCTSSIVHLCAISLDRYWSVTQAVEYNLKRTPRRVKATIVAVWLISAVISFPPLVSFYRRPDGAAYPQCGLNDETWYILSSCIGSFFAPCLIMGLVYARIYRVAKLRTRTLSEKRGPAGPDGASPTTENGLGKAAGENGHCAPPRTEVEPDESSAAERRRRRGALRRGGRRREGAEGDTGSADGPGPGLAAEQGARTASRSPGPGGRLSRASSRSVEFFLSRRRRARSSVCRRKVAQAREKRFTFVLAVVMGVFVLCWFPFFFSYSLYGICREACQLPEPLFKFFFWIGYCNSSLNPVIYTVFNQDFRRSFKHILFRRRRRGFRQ
T1 sequence (P19328 whole entry): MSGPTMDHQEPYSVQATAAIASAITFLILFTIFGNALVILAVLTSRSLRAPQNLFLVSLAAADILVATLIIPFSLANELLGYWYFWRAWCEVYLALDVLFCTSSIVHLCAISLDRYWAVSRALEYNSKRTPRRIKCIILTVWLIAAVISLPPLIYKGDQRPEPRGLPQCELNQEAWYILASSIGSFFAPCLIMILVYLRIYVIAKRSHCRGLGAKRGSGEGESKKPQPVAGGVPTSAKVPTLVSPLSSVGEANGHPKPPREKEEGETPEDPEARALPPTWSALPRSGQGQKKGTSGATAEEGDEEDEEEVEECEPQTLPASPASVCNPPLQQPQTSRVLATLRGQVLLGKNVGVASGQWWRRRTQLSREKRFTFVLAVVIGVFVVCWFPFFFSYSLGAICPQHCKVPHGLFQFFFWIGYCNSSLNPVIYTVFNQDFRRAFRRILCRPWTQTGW
T1 sequence (P22909 whole entry): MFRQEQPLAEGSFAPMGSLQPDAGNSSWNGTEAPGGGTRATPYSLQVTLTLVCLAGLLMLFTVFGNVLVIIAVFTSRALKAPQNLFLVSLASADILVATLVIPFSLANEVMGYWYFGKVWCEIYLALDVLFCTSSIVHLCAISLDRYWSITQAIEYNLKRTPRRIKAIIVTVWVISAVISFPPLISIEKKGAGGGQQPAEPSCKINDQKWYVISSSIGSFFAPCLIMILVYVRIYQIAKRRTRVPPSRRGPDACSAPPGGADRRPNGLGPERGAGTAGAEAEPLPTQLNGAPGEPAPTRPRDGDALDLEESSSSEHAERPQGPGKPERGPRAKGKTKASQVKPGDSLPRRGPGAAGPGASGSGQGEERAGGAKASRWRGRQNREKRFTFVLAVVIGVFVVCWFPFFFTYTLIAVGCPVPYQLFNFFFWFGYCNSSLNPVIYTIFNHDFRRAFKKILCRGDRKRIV
The test is described as follows: Evaluated for its ability to displace [3H]rauwolscine from alpha-2 adrenergic receptor of rat cerebral cortex. The test is classed as tissue-based.

Test [2] relates to Rattus norvegicus. Nature of the test: Tested for reversal of clonidine-induced mydriasis in the rat administered intravenously. Type of test: functional. To be noted: iv. An outline of the steps:
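In rats, clonidine-induced mydriasis from activation of central postsynaptic α2-adrenoceptors is established first. Test agents are then scored for reversing it, as a read-out of blood-brain barrier penetration and central α2 antagonism.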

Test [3] has as its target T2, Alpha-2A adrenergic receptor (Bos taurus, UniProt Q28838).
T2 sequence (Q28838 whole entry): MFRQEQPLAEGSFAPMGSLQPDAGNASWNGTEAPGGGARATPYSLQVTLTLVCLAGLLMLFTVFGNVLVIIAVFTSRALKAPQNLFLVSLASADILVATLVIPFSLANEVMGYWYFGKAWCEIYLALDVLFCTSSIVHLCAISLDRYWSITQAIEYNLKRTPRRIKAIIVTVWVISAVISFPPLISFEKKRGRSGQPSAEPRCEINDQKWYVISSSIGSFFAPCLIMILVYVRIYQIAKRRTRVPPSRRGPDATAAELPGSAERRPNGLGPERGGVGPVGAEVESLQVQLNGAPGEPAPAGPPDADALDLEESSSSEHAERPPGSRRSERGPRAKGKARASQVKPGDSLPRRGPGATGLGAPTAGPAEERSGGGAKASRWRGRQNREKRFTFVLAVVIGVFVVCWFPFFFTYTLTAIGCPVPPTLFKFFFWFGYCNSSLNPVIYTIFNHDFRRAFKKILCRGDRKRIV
Nature of the test: Evaluated for its ability to displace [3H]clonidine from alpha-2 adrenergic receptor of calf cerebral cortex. Type of test: tissue-based.

The target in test [4] is T3, Alpha-1A adrenergic receptor (Bos taurus, UniProt P18130).
T3 sequence (P18130 whole entry): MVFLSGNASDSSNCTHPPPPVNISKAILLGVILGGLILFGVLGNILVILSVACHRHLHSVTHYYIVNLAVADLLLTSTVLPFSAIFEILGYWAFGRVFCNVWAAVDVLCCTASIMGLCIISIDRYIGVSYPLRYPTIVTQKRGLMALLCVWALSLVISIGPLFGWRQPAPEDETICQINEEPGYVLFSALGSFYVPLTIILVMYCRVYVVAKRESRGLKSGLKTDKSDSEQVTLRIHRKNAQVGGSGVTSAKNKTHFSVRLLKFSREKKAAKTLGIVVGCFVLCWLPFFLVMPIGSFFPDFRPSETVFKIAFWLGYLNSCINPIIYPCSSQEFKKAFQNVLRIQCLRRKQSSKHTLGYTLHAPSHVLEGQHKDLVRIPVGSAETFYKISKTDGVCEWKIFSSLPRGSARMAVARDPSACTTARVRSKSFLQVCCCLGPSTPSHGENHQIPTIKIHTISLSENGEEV
The test is described as follows: Evaluated for its ability to displace [3H]prazosin from alpha-1-Adrenoceptor of calf cerebral cortex. Type of test: tissue-based.

The species entered for test [5] is Rattus norvegicus. The test is described as follows: Tested for antagonism of clonidine in the field-stimulated rat vas deferens. Type of test: functional. The note with it: read-out: pA2 (converted). An outline of the steps:
(§1)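 Isolated, field-stimulated rat vas deferens. Clonidine probes presynaptic α2-adrenoceptors and methoxamine probes postsynaptic α1-adrenoceptors. pA2 and slope come from Schild plots using at least three antagonist concentrations and four tissues per concentration. Values are means ± SD.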

For test [6], the species on record is Rattus norvegicus. The test is described as follows: Tested for antagonism of methoxamine in the field-stimulated rat vas deferens. To be noted: read-out: pA2 (converted). Type of test: functional. An outline of the steps: as §1

SMILES strings stand for the structures.

The Ki is the dissociation constant of the complex between target and ligand, obtained from inhibition or displacement. As a reminder, the ED50 is the dose that gives a 50% effect, or the effect in half of the subjects. Regarding `CN([C@@H]1CCN2CCc3c(oc4ccccc34)[C@@H]2C1)S(=O)(=O)CCO`, the Ki came out at 0.0011 µM in test [1], 0.00077 µM in test [3] and 0.11 µM in test [4]. In addition, the ED50 in the test on Rattus norvegicus [2] is 0.0346 mg/kg. The Kb was 0.000794 µM in the test listed under Rattus norvegicus [5] and 0.0347 µM in the test filed under Rattus norvegicus [6].

Take `CN(C1CCN2CCc3c(oc4ccccc34)C2C1)S(=O)(=O)CCO` (stereo unspecified): the Ki was 0.0016 µM in test [1], 0.00136 µM in test [3] and 0.21 µM in test [4]. The ED50 in the test with Rattus norvegicus [2] turned out to be 0.0435 mg/kg. Further, the Kb in the test listed under Rattus norvegicus [5] was 0.0017 µM; in the test listed under Rattus norvegicus [6] it was 0.102 µM.

On to `CN([C@H]1CCN2CCc3c(oc4ccccc34)[C@H]2C1)S(=O)(=O)CCO`, for which the Ki in test [1] turned out to be 0.19 µM; in test [3], 0.1 µM; in test [4], 8 µM. For the same compound, the ED50 with Rattus norvegicus [2] was 5.41 mg/kg. Further, the values for the Kb in the test filed under Rattus norvegicus [5] and in the test filed under Rattus norvegicus [6] were 0.0398 µM and 2.51 µM, respectively.

Regarding `COC(=O)[C@@H]1[C@H]2C[C@H]3c4[nH]c5ccccc5c4CCN3C[C@@H]2CC[C@@H]1O` [YOHIMBINE], in the test on Rattus norvegicus [2], the ED50 was found to be 1.04 mg/kg. The Kb in the test listed under Rattus norvegicus [5] was 0.0224 µM; in the test filed under Rattus norvegicus [6], 0.302 µM.

The values are drawn from ChEMBL document CHEMBL1122858, “N-(1,3,4,6,7,12b-hexahydro-2H-benzo[b]furo[2,3-a]quinolizin -2-yl)-N- methyl-2-hydroxyethane-sulfonamide: a potent and selective alpha 2-adrenoceptor antagonist” (J Med Chem, 1985).
